Screening results (PubChem BioAssay)
An excerpt weighted towards active compounds, which were near 2.9% of everything screened.
MEKK3 PB1 HTS: modulators (inhibitors or enhancers) of MEK5 binding to human MEKK3 PB1 domain; bead-based flow cytometry, Alexa488-MEK5 binding to MEKK3; actives lie on both sides; 0 = blocked by unlabeled MEK5, 100 = vehicle; binding response (% of control), % at 10 µM; 290,000 compounds, 1.4% hits;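 active = binding response more than 3 SD above or below the average of its plate-row segment, actives on both sides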;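 also: Alexa488 bead fluorescence after subtracting the streptavidin-only scavenger bead signal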
Dynein transport: dynein cargo transport inhibition; AID 1381; z-score, hits read low; 3617.4 mouse cells, GR-EGFP nuclear translocation imaging; test concentration mostly 20 µM; stimulated with dexamethasone, 1 µM; hits give low values; 220,000 compounds, 0.47% hits;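 active = plate z-score of nuclear minus cytoplasmic receptor signal below a set negative limit, without overly bright fluorescence or cell loss, cut at about -3.5 in these data, passing the limit was not always enough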;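 also: z-score of nuclear minus cytoplasmic ring GR-EGFP intensity difference per well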
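Buffer or medium: Induction medium lacking tetracycline, stripped serum | Also added: Dexamethasone agonist, 1.0 µM final, for 30 min | Timing: 48 h induction, 1 h compound, 30 min dex at 37 °C | Detection: Formaldehyde fixation, Hoechst nuclear stain, 10x automated fluorescence imaging | Measure: Nuclear versus cytoplasmic GR-EGFP signal, averaged per well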
MEKK2 mut-MEK5: signal of MEK5 binding to mutant human MEKK2 PB1 domain; bead flow cytometry, Alexa488-MEK5 binding to MEKK2 mutant; percent response, % at 10 µM; 290,000 compounds, 0.35% hits; in the data active = percent response above about 24%, passing the limit was not always enough
Beta2AR agonist: agonists of human beta-2 adrenergic receptor inducing internalization. 340,000 compounds, 0.43% hits. P07550. response, % (no concentration beside the values). Am2.2-beta2AR cells, FAP receptor internalization, flow cytometry;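 active = response above a set limit, near 3 SD of response in nonfluorescent compounds, cut at about 42% in these data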
ATG4B inh: inhibitors of human ATG4B cysteine protease | Q9Y4P1 | ATG4B cleavage of LC3-PLA2, NBD-HPC fluorescence, 1 h | inhibition, % at 8.33 µM | 340,000 compounds, 0.51% hits; in the data active = inhibition above about 40%
Target sequence (Q9Y4P1 whole entry, looked up): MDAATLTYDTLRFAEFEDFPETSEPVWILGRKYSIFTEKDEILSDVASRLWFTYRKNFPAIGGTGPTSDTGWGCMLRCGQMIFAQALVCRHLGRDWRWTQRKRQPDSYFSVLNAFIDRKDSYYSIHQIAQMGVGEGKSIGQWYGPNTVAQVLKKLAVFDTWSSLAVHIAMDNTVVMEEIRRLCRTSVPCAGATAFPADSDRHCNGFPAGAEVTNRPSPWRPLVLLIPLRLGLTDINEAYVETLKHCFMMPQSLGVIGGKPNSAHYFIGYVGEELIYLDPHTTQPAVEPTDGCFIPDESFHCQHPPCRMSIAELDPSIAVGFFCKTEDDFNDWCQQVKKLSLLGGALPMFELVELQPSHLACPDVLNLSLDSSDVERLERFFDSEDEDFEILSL
MEKK2wt PB1 HTS: raises or lowers MEK5 binding to wildtype human MEKK2 PB1 domain; bead flow cytometry, Alexa488-MEK5 binding to MEKK2 WT; actives lie on both sides; AID 1531; 290,000 compounds, 1.1% hits; Q9Y2U5; binding response (% of control), % at 10 µM; in the data active = binding response below about 67% or above about 130%
B2AR ag CP1: activates human beta-2 adrenergic receptor | shares compounds with Beta2AR agonist | Am2.2-beta2AR cells, FAP surface receptor, flow cytometry; hits give low values | percent response (surface receptor), % at 10 µM | 1,100 compounds, 25% hits | AID 540358;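 active = surface receptor percent response at or below 58%, roughly 3 SD from nonfluorescent compounds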
B2AR FAP counter: fluorescence artifact in beta-2AR agonist FAP counterscreen; AID 588765; shares compounds with Beta2AR agonist; calls only at 10 µM; Am2.2 cells, FAP fluorogen flow cytometry; hits give low values; 1,100 tested, under 10 active;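 active = percent response below a set limit in fluorescence channel 1 and below 50% in channel 8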
Active calls of the source: *; i = inactive; . = no result shown; + = active, no number; ! = a repeat was not active.

SMILES | MEKK3 PB1 HTS | Dynein transport | MEKK2 mut-MEK5 | Beta2AR agonist | ATG4B inh | MEKK2wt PB1 HTS | B2AR ag CP1 | B2AR FAP counter
CCN(CC)C(=O)C1c2ccccc2Oc2ccccc21 | 106.0 | . | 13.0 | 8.4 | -2.0 | 108.0 | . | .
COc1ccc(Cl)cc1NC(=O)CSc1nnc(CNC(=O)c2cccs2)o1 | 103.0 | . | 1.0 | -5.3 | -10.8 | 104.0 | . | .
C=CCn1c(-c2ccc(Cl)cc2)c[nH]c1=S | 104.0 | 0.0477 | -1.0 | . | -11.3 | 104.0 | 108.9 | i
O=C(NCc1ccc2c(c1)OCO2)c1ccc(Br)cc1 | 99.0 | . | 4.0 | -7.0 | 3.5 | 108.0 | . | .
COc1ccc(OC)c(NC(=O)NNC(=O)CCCOc2ccc(Cl)cc2C)c1 | 101.0 | -0.178 | -3.0 | -9.4 | -17.2 | 98.0 | . | .
Cc1ccc2c(c1)C1CN(C)CCC1N2C(=O)c1ccccc1NS(=O)(=O)c1cccc(C(F)(F)F)c1 (stereo not drawn) | 105.0 | -0.457 | 25.0 | 67.0* | -6.9 | 118.0 | 103.7 | i
Cn1nnnc1Sc1ncnc2scc(-c3ccc(Br)cc3)c12 | . | . | . | 67.8* | 2.7 | . | 32.4* | i
CNS(=O)(=O)c1cccc(C(=O)OCCCOC(=O)c2cccc(S(=O)(=O)NC)c2)c1 | 105.0 | . | 3.0 | 8.0 | -8.6 | 105.0 | . | .
COc1ccc([C@H]2/C=C\CN(C(=O)CC(C)(C)C)[C@@H](C)C(=O)N2Cc2ccc(F)cc2)cc1 | 107.0 | . | 5.0 | -7.6 | -3.2 | 104.0 | . | .
O=C1/C(=C/c2ccc(O)c([N+](=O)[O-])c2)SC(=S)N1Cc1ccccc1 | 92.0 | 0.273 | -4.0 | 8.1 | 39.9 | 90.0 | . | .
CC(C)c1ccc2c(c1)CC[C@H]1[C@](C)(CN)CCC[C@]21C | . | . | . | 50.3*! | 6.3 | . | 79.2 | i
CC/C(=N\NC(=O)c1nnn(-c2nonc2N)c1CN(C)c1ccccc1)c1ccccc1 | 103.0 | . | -1.0 | -0.5 | -5.6 | 97.0 | . | .
CC(NCCc1ccc(O)cc1)C(O)c1ccc(O)cc1 (stereo not drawn) | 109.0 | 0.691 | 2.0 | -5.3 | 1.8 | 107.0 | 90.7 | i
COC(=O)c1ccc(N2CCN(C)CC2)c(NC(=O)c2sc3ccccc3c2Cl)c1 | 111.0 | . | 22.0 | 70.9* | -13.7 | 172.0* | 82.2 | i
Cc1ccc(CS(=O)(=O)c2cn(CC(=O)Nc3ccon3)c3ccccc23)cc1 | . | . | . | 2.0 | -8.7 | . | . | .
COc1ccccc1C(=O)NCCC(=O)NC1CCCCCC1 | . | . | . | 5.5 | 3.4 | . | . | .
O=C(O)/C=C\c1ccccc1Oc1cccc(Cl)c1 | 97.0 | -0.574 | -2.0 | -5.4 | 14.6 | 97.0 | . | .
NS(=O)(=O)c1ccc(NC(=O)c2cccc(N3C(=O)c4ccccc4C3=O)c2)cc1 | 91.0 | . | -7.0 | 85.5* | 1.7 | 90.0 | 41.8* | i
Cc1cc(S(=O)(=O)Nc2nc(CN3CCOCC3)nc3sc4c(c23)CCC4)ccc1F | . | . | . | 13.3 | -2.3 | . | . | .
CC(=O)Nc1ccc(-c2nnc(SCc3ccc(C)cc3)n2C)cc1 | 97.0 | -0.088 | 0.0 | 42.3* | -11.3 | 94.0 | 67.2 | i
CCOC(=O)N1CCN(Cc2c(F)cccc2F)CC1 | 104.0 | 1.39 | 5.0 | 51.5* | -2.8 | 108.0 | 101.3 | i
Cc1cnn(-c2nc(-c3ccccc3)cc(-c3ccccc3)n2)c1 | 120.0 | 0.671 | -3.0 | 42.2* | 16.7 | 112.0 | 16.1* | i
COc1ccc(C2/C=C\CN(C(=O)c3ccccc3)[C@H](Cc3ccccc3)C(=O)N2Cc2ccc(F)cc2)cc1 (stereo partly drawn) | 123.0 | -0.518 | 1.0 | 12.3 | -3.0 | 135.0 | 105.5 | i
Cc1csc(NC(=O)c2ccccc2[N+](=O)[O-])n1 | 100.0 | -0.827 | -2.0 | . | -3.2 | 98.0 | . | .
Cc1ccc(C2NC(=O)CCC2[N+](=O)[O-])cc1 (stereo not drawn) | . | -0.218 | . | 0.7 | -7.1 | . | . | .
